Counter-ions that a name gives are not always drawn. Active and inactive are the calls of the source.
Legend:
Mus musculus [1] = experiment: Dopaminergic activity in albino mouse assessed as induction of climbing behavior at 0.5 to 1.5 mg/kg, sc; format: functional, organism-based
How it was run: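 Male albino mice (20-25 g, N = 10) received agents sc in water with 0.1% sodium metabisulfite. They were placed in perspex cages lined with wire mesh and counted as climbing when holding the wire with all four paws. Read-outs were climbing index (% time climbing in the 30 min after the first climb) and maximum single-climb time. Range given is threshold to maximal dose.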

Rattus norvegicus [2] = experiment: Dopaminergic activity in Sprague-Dawley rat assessed as stereotyped behavior characterized by sniffing and biting at 0.5 to 2 mg/kg, sc; format: functional, organism-based
How it was run: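 Male Sprague-Dawley rats in groups of 10 received agents sc, dissolved in distilled water containing 0.1% sodium metabisulfite, and were scored for stereotyped sniffing and biting. Testing ran 08:00-18:00 h in sound-proofed rooms at 21 ± 2 °C. The reported range runs from the threshold dose to the dose producing the maximum attainable response, in mg/kg sc.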

Mus musculus [3] = experiment: Dopaminergic activity in albino mouse assessed as stereotyped behavior characterized by sniffing and biting at 1.5 to 4 mg/kg, sc; format: functional, organism-based
Mus musculus [4] = experiment: Dopaminergic activity in albino mouse assessed as induction of ipsilateral circling behavior at 0.25 to 1 mg/kg, sc; format: functional, organism-based
How it was run: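 Mice received a unilateral caudate-putamen electrolesion (1.5 mA, 15 s). After 14 days they were screened with apomorphine HCl 1.0 mg/kg sc, and animals circling ≥7 ipsilateral revolutions/2 min were kept. After 7 days' recovery, agents were given sc and complete one-direction revolutions were counted manually. Lesion sites were verified histologically. Range given is threshold to maximal dose.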

Rattus norvegicus [5] = experiment: Dopaminergic activity in Sprague-Dawley rat assessed as stereotypic behavior administered into caudate-putamen measured up to 25 ug from 5 to 15 mins to persisted up to 5 to 6 hrs; format: functional, organism-based
How it was run: (§1)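 Male Sprague-Dawley rats (250 ± 26 g) had guide cannulae implanted for bilateral injection into caudate-putamen and nucleus accumbens, and were used 10–14 days later. Nialamide 100 mg/kg ip was given 2 h before. Drug in N2-bubbled water (minimal DMF if needed), 1–2 µL over 60 s. Hyperactivity was read as photocell counts/5 min, stereotypy was scored, and cannula sites were checked histologically.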

Rattus norvegicus [6] = experiment: Dopaminergic activity in Sprague-Dawley rat assessed as biting behavior up to 50 ug administered into nucleus accumbens; format: functional, organism-based; how it was run: as §1
Rattus norvegicus [7] = experiment: Dopaminergic activity in Sprague-Dawley rat assessed as hyperactivity up to 6.25 to 50 ug administered into nucleus accumbens; format: functional, organism-based; how it was run: as §1
Rattus norvegicus [8] = experiment: Dopaminergic activity in Sprague-Dawley rat assessed as stereotyped behavior characterized by continous sniffing up to 12.5 to 50 ug administered into nucleus accumbens; format: functional, organism-based; how it was run: as §1
Rattus norvegicus [9] = experiment: Dopaminergic activity in Sprague-Dawley rat assessed as hyperactivity behavior administered into nucleus caudate-putamen measured up to 25 ug from 30 to 45 mins to persisted up to 5 to 6 hrs; format: functional, organism-based; how it was run: as §1
Felis catus = experiment: Inhibition of electrical-stimulation of postganglionic cardioaccelerator nerve in iv dosed cat; format: functional; conditions: read-out: ID50 (the source's name)
How it was run: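 Cats were anaesthetised with sodium pentobarbital 30 mg/kg and ventilated. The right postganglionic cardioaccelerator nerves were stimulated with bipolar electrodes (2 Hz, 5 ms pulses, supramaximal voltage, 20–30 s trains), and heart rate was read by cardiotachometer. Doses were spaced at 0.48 log intervals, and the dose inhibiting positive chronotropic responses by 50% was calculated.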

Rattus norvegicus [10] = experiment: Dopaminergic activity in Sprague-Dawley rat assessed as hyperactivity behavior administered into nucleus caudate-putamen measured up to 25 ug from 30 to 45 mins to persisted up to 3 hrs; format: functional, organism-based; how it was run: as §1
Canis familiaris [11] = experiment: Emetic activity in sc dosed dogs assessed as frequency of vomiting for 1 hr relative to apomorphine; format: functional, Canis lupus familiaris
Mus musculus [12] = experiment: Dopaminergic activity in albino mouse assessed as induction of ipsilateral circling behavior up to 10 mg/kg, sc; format: functional, organism-based; set-up: dose 10 mg/kg
How it was run: (§2)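 Male albino mice (30–35 g) received a unilateral caudate-putamen electrolesion (1.5 mA, 15 s) and 14 days of recovery. Only mice circling ≥7 ipsilateral revolutions/2 min after apomorphine HCl 1.0 mg/kg sc were kept, with a further 7 days of recovery. After sc dosing, complete revolutions in one direction were counted manually. Lesion sites were verified afterwards.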

Rattus norvegicus [13] = experiment: Dopaminergic activity in Sprague-Dawley rat assessed as stereotypic behavior administered into caudate-putamen measured up to 25 ug from 5 to 15 mins to persisted up to 3 hrs; format: functional, organism-based; how it was run: as §1
Rattus norvegicus [14] = experiment: Dopaminergic activity in Sprague-Dawley rat assessed as stereotyped behavior characterized by continous sniffing up to 25 ug administered into caudate-putamen; format: functional, organism-based; how it was run: as §1
Rattus norvegicus [15] = experiment: Dopaminergic activity in Sprague-Dawley rat assessed as stereotyped behavior characterized by sniffing and biting at up to 10 mg/kg, sc; format: functional, organism-based; set-up: dose 10 mg/kg
How it was run: (§3)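 Male Sprague-Dawley rats, groups of 10, were dosed sc in distilled water with 0.1% sodium metabisulfite, with solvent controls. Stereotyped sniffing and biting were scored as for intracerebral tests at 21 ± 2 °C between 08:00 and 18:00 h. Dose range runs from the threshold dose to the dose giving maximal response, in mg/kg sc.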

Mus musculus [16] = experiment: Dopaminergic activity in albino mouse assessed as stereotyped behavior characterized by sniffing and biting at up to 10 mg/kg, sc; format: functional, organism-based; set-up: dose 10 mg/kg
How it was run: (§4)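 Male albino mice (20–25 g, N = 10) were dosed sc in water containing 0.1% sodium metabisulfite and scored for stereotyped sniffing and biting. Dose range runs from the threshold dose to the dose giving maximal response, in mg/kg sc.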

Rattus norvegicus [17] = experiment: Dopaminergic activity in Sprague-Dawley rat assessed as hyperactivity up to 25 ug administered into caudate-putamen; format: functional, organism-based; how it was run: as §1
Mus musculus [18] = experiment: Dopaminergic activity in albino mouse assessed as induction of climbing behavior up to 10 mg/kg, sc; format: functional, organism-based; set-up: dose 10 mg/kg
How it was run: (§5)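 Male albino mice (20–25 g, N = 10) were dosed sc in water with 0.1% sodium metabisulfite and placed in wire-mesh-lined cages. A mouse counted as climbing when holding the wire with all four paws. Measures: climbing index (% time climbing in the 30 min after the first climb) and maximum single-climb time. Doses run from threshold to maximal response.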

Rattus norvegicus [19] = experiment: Dopaminergic activity in Sprague-Dawley rat assessed as stereotyped behavior characterized by sniffing and biting at 1 to 10 mg/kg, sc; format: functional, organism-based; how it was run: as §3
Mus musculus [20] = experiment: Dopaminergic activity in sc dosed albino mouse assessed as induction of ipsilateral circling behavior; format: functional, organism-based; how it was run: as §2
[21] = Induction of pecking activity in pigeons assessed as counts for 1 hr relative to apomorphine; format: functional, Columbidae
How it was run: (§6)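 Pigeons were dosed im, with doses spaced at 0.3 log intervals, and pecks were counted over 1 h. Pecking after 1.63 µmol apomorphine hydrochloride was taken as the 100% response.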

Mus musculus [22] = experiment: Dopaminergic activity in albino mouse assessed as induction of ipsilateral circling behavior at 0.5 to 2 mg/kg, sc after 120 mins; format: functional, organism-based; how it was run: as §2
Mus musculus [23] = experiment: Dopaminergic activity in albino mouse assessed as induction of climbing behavior at 0.025 to 1 mg/kg, sc; format: functional, organism-based; how it was run: as §5
Rattus norvegicus [24] = experiment: Dopaminergic activity in Sprague-Dawley rat assessed as stereotyped behavior characterized by sniffing and biting at 0.025 to 0.05 mg/kg, sc; format: functional, organism-based; how it was run: as §3
Mus musculus [25] = experiment: Dopaminergic activity in albino mouse assessed as stereotyped behavior characterized by sniffing and biting at 1 to 2 mg/kg, sc; format: functional, organism-based; how it was run: as §4
Mus musculus [26] = experiment: Dopaminergic activity in albino mouse assessed as induction of ipsilateral circling behavior at 0.5 to 2 mg/kg, sc; format: functional, organism-based; how it was run: as §2
Mus musculus [27] = experiment: Dopaminergic activity in albino mouse assessed as induction of climbing behavior at 0.025 to 1 mg/kg, sc after 120 mins; format: functional, organism-based; how it was run: as §5
Mus musculus [28] = experiment: Dopaminergic activity in albino mouse assessed as induction of climbing behavior at 0.1 to 0.5 mg/kg, sc; format: functional, organism-based; how it was run: as §5
Mus musculus [29] = experiment: Dopaminergic activity in albino mouse assessed as induction of ipsilateral circling behavior at 0.05 to 0.5 mg/kg, sc after 120 mins; format: functional, organism-based; how it was run: as §2
Mus musculus [30] = experiment: Dopaminergic activity in albino mouse assessed as stereotyped behavior characterized by sniffing and biting at 0.05 to 1 mg/kg, sc; format: functional, organism-based; how it was run: as §4
Rattus norvegicus [31] = experiment: Dopaminergic activity in Sprague-Dawley rat assessed as locomotor and stereotypic behavior administered into nucleus accumbens measured up to 25 ug from 5 to 15 mins to persisted up to 5 to 6 hrs; format: functional, organism-based; how it was run: as §1
Mus musculus [32] = experiment: Dopaminergic activity in albino mouse assessed as induction of climbing behavior at 0.5 mg/kg, sc up to 30 mins; format: functional; conditions: route subcutaneous; how it was run: as §5
Mus musculus [33] = experiment: Dopaminergic activity in albino mouse assessed as induction of ipsilateral circling behavior at 0.05 to 0.5 mg/kg, sc; format: functional, organism-based; how it was run: as §2
Mus musculus [34] = experiment: Dopaminergic activity in albino mouse assessed as induction of climbing behavior at 0.1 to 0.5 mg/kg, sc after 120 mins; format: functional, organism-based; how it was run: as §5
Rattus norvegicus [35] = experiment: Dopaminergic activity in Sprague-Dawley rat assessed as stereotyped behavior characterized by periodic biting associated with sniffing administered into nucleus accumbens; format: functional, organism-based; how it was run: as §1
[36] = Induction of pecking activity in pigeons assessed as counts for 1 hr; format: functional; conditions: Columbidae; how it was run: as §6
Canis familiaris [37] = experiment: Emetic activity in sc dosed dogs assessed as frequency of vomiting for 1 hr; format: functional; conditions: Canis lupus familiaris
How it was run: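 At least five dogs per compound were dosed sc, with doses spaced at 0.3 log intervals. Vomiting frequency was recorded over 1 h.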

SMILES | Activity (Rattus norvegicus [5]) | Activity (Rattus norvegicus [7]) | Activity (Rattus norvegicus [8]) | Activity (Rattus norvegicus [9]) | ED50 (Felis catus) [µmol/kg] | Activity (Rattus norvegicus [10]) | fold change (FC) (Canis familiaris [11]) | Activity (Mus musculus [12]) | Activity (Rattus norvegicus [13]) | Activity (Rattus norvegicus [14]) | Activity (Rattus norvegicus [15]) | Activity (Mus musculus [16]) | Activity (Rattus norvegicus [17]) | Activity (Mus musculus [18]) | further results
CN1CCc2cccc3c2[C@H]1Cc1ccc(O)c(O)c1-3 |  |  |  |  |  |  |  |  |  |  |  |  |  |  | Activity (Mus musculus [1]): Active; Activity (Rattus norvegicus [2]): Active; Activity (Mus musculus [3]): Active; Activity (Mus musculus [4]): Active
NCCc1ccc(O)c(O)c1 | Active | Active | Active | Active |  |  |  |  |  |  |  |  |  |  | Activity (Rattus norvegicus [6]): inactive
Oc1ccc2c(c1O)CC[C@@H]1NCCC[C@H]21 (relative stereo) |  | inactive | inactive |  | 0.027 | Active | 0.024 | inactive | Active | inactive | inactive | inactive | inactive | inactive | 
CCN1CCC[C@@H]2c3ccc(O)c(O)c3CC[C@@H]21 (relative stereo) |  | Active | Active |  |  | Active | 0.053 | inactive | Active |  | inactive | inactive | Active | inactive | 
Oc1ccc2c(c1O)CC[C@H]1NCCC[C@H]21 (relative stereo) |  | inactive | inactive |  | 0.0007 | Active | 4.5 | inactive | Active | Active |  | inactive | Active | inactive | Activity (Rattus norvegicus [19]): Active
CCN1CCC[C@@H]2c3ccc(O)c(O)c3CC[C@H]21 (relative stereo) | Active | inactive |  | Active | 0.0005 |  | 4.9 |  |  | Active |  |  | Active |  | Activity (Mus musculus [20]): Dose-dependent effect; fold change (FC) [21]: 0.39; Activity (Mus musculus [22]): Active; Activity (Mus musculus [23]): Active; Activity (Rattus norvegicus [6]): Active; Activity (Rattus norvegicus [24]): Active; Activity (Mus musculus [25]): Active; Activity (Mus musculus [26]): Active; Activity (Mus musculus [27]): Active
CCCN1CCC[C@@H]2c3ccc(O)c(O)c3CC[C@H]21 (relative stereo) | Active | Active |  | Active | 0.0003 |  | 2.7 |  |  | Active |  |  | Active |  | Activity (Mus musculus [20]): Dose-dependent effect; Activity (Mus musculus [28]): Active; Activity (Mus musculus [29]): Active; fold change (FC) [21]: 0.32; Activity (Mus musculus [30]): Active; Activity (Rattus norvegicus [31]): Active; Activity (Mus musculus [32]): >90%; Activity (Mus musculus [33]): Active; Activity (Rattus norvegicus [24]): Active; Activity (Mus musculus [34]): Active; Activity (Rattus norvegicus [35]): Active
CCCN1CCC[C@@H]2c3ccc(O)c(O)c3CC[C@@H]21 (relative stereo) |  | inactive | inactive |  |  | Active |  | inactive | Active | inactive | inactive | inactive | inactive | inactive | 
CN1CCc2cccc3c2[C@H]1Cc1ccc(O)c(O)c1-3 [APOMORPHINE HYDROCHLORIDE] |  |  |  |  |  |  |  |  |  |  |  |  |  |  | ED50 [36]: 0.77 µmol/kg; ED50 (Canis familiaris [37]): 0.14 µmol/kg
CN1CCc2cccc3c2[C@H]1Cc1ccc(O)c(O)c1-3 [APOMORPHINE] |  |  |  |  | 0.019 |  |  |  |  |  |  |  |  |  | 
